In PubChem BioAssay AID588621 (Sanford-Burnham Center for Chemical Genomics, 2011) one finds inhibition data, which are given here for 60 molecules.

The structures appear in SMILES notation. The whole screen tested about 360,000 compounds, of which about 890 (0.25%) were called active. The entries come from a sample that favours actives as a whole. Unmarked numbers belong to inactive results.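 The calls were made as follows: active = inhibition at 20 µM, scaled per plate between control wells, above about 37% (limit read from the data); inactive = the rest.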

Chain of Tyrosine-protein phosphatase non-receptor type 5 (Homo sapiens) (P54829 whole entry, looked up): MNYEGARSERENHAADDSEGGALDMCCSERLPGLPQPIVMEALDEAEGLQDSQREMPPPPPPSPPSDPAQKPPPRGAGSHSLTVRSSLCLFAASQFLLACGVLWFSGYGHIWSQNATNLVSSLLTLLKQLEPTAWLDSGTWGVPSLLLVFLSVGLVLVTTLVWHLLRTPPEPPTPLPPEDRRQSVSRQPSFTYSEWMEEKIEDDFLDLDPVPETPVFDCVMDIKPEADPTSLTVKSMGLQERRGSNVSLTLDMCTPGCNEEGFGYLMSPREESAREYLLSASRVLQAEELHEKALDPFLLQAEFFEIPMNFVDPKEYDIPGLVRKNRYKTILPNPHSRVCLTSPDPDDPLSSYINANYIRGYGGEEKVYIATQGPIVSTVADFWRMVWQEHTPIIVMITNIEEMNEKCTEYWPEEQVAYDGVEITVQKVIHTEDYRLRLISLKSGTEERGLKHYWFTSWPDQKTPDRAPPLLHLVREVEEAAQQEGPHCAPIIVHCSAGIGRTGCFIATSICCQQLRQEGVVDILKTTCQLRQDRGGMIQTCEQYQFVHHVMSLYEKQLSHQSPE

This test addresses Tyrosine-protein phosphatase non-receptor type 5 (Homo sapiens) (UniProt P54829). Put plainly: inhibition of human PTPN5 enzyme activity – biochemical, fluorescence intensity, uHTS, primary screen (AID 588621).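 Also: 0% = DMSO with enzyme and substrate and 100% = substrate only without enzyme.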 The following applies: recombinant STEP, OMFP fluorogenic substrate, at 20 µM, active compounds read high. The gist of the method:
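medium = Bis-Tris buffer pH 6.0, 2.5 mM DTT, 0.005% Tween 20 | test system = STEP (striatal-enriched tyrosine phosphatase) enzyme, cell-free | measure = normalized % inhibition | compound dosing = 20 µM, 1% DMSO | also added = 25 µM OMFP | schedule = reaction 20 min, ambient temperature | measured by = fluorescence read at 480 nm ex / 540 nm em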
Turning to `CCN1CCc2nc(NC(=O)c3cc(F)c(F)cc3Cl)sc2C1`, the inhibition (commonly the relative decrease from the control value, in per cent) was -1.5%. Next, `O=C(Nc1ccc(N2CCCC2=O)cc1)c1cncc(Br)c1`: -0.3%; `O=c1ccc2c(-c3ccccc3S(=O)(=O)O)c3ccc(O)c(O)c3oc-2c1O`: 96.8% (active). Take `Nc1nonc1-n1nnc(C(=O)N/N=C/C2CCCCC2)c1-c1ccccc1`: the inhibition was -0.5%. Next, `CCOC(=O)C1=C(O)/C(=C/c2ccc(OCC(=O)Nc3ccc(C)cc3)cc2)N=C1C`: 14.9%. Consider `COc1ccc2[nH]c3nc(SCC(=O)NC4CC4)nnc3c2c1`, for which the inhibition was -4.6%. Then `O=C1C(=O)N(CCN2CCOCC2)C(c2ccccn2)/C1=C(/O)c1ccc(Cl)cc1` (stereo not given), with -3.3%; and `S=C(NCCCc1ccccc1)Nc1ccc(Br)cc1`, with 1.3%; and `CCC(=O)c1cc2c(cc1NC(=O)c1cccs1)OCCO2`, with -2.5%. Next, `CC(C)(C)NC(=O)CSC(=Nc1ccccc1F)NC#N`: -0.7%. As for `CN(C(=O)COC(=O)c1cc(-c2ccco2)nc2ccccc12)C1CCS(=O)(=O)C1` (stereo not given), the inhibition was 64.5% (active). Take `O=S(=O)(c1ccc(-c2ccno2)s1)N1CCCCC1`: the inhibition is -0.2%. Consider `COc1ccc(CCNC(=O)c2ccc(CS(=O)(=O)c3ccc(Br)cc3)o2)cc1OC`, for which the inhibition was -1.6%. Then `O=C1CCC(C(=O)Nc2ccc(OC(F)F)cc2)N1` (stereo not given), with 1.3%; and `Cc1cc(-c2nnc(SCC(=O)Nc3ccc(F)cc3)n2N)n[nH]1`, with -1.1%; and `CCCCNC1(C#N)CCN(Cc2ccccc2)CC1`, with -2.5%. Then `Cc1ccnc(N2CCN(C(=O)CSc3nc4ccccc4nc3N3CCCCC3)CC2)c1`, with 7.7%. Then `CN(C(=O)COC(=O)Cc1ccccc1[N+](=O)[O-])C1CCS(=O)(=O)C1` (stereo not given), with -3.3%.

For the molecule `Nc1ccccc1/C=N\N=C/c1ccccc1N`, the inhibition is -2.4%.

On to `Cc1ccc(C(=O)NCC(=O)OCc2nnc(-c3ccccc3)o2)cc1`, for which the inhibition was -0.5%. Turning to `CCCCC(=O)Nc1nc(C)c(-c2csc(Nc3ccc(Cl)cc3)n2)s1`, the inhibition is -1.7%. As to `CCOc1nnc(C)c2c(C)n(-c3cccc(Cl)c3)nc12`, the inhibition is -2.6%. As to `Cc1ccc(S(=O)(=O)NN=C2CC(C)(C)CC(=O)C2(C)C)cc1`, the inhibition was -2.2%. Then `CCCS(=O)(=O)N1CCCC(C(=O)NCc2ccco2)C1` (stereo not given), with 53.8% (active). Then `COC(=O)Cn1cnc2scc(-c3ccc(C)c(C)c3)c2c1=O`, with 1.3%; and `O=C(NCc1ccco1)C1CCCN(S(=O)(=O)c2cnc[nH]2)C1` (stereo not given), with -0.7%; and `C/C(=N\Nc1ccccc1)c1cccs1`, with -1.1%. Next, `Cc1cc2nc(C)n(CCCNC(=O)Nc3ccccc3)c2cc1C`: -3.8%.

As to `Cn1c2ccccc2c(=O)c2c(=O)n(Cc3ccco3)c(COc3ccccc3)nc21`, the inhibition was 70.7% (active). Next, `CCOc1ccc(NC(=S)N2CCCCCC2)cc1`: -2.3%; `CCO[C@H]1OC(C(=O)N2CCCCCCC2)=C[C@@H](c2ccc(C(F)(F)F)cc2)[C@@H]1CCCO`: 0.1%; `CCc1cccc(C)c1N(C(=O)Cn1c(CO)nc2ccccc21)C(C)COC` (stereo not given): -4.3%. Then `COc1ccc(Cc2cc(-c3ccc(F)cc3)n[nH]c2=O)cc1`, with 1.1%.

`CCCc1nc(-c2cc3cc(C)ccc3[nH]c2=O)no1`: the inhibition is 3.2%. Next, `CC1=CC(C)(C)NC(=S)N1c1ccccc1`: -2.2%; `N#Cc1c(-c2cccs2)nc(SCC(=O)c2ccc(Br)cc2)[nH]c1=O`: 78.8% (active). Then `CCN(CC)CCn1cnc2c1c(=O)n(CCOC(=O)c1cc(OC)c(OC)c(OC)c1)c(=O)n2C`, with -2.8%. Next, `COc1cccc(/C=C/C(=O)OCC(=O)N2CCCc3ccccc32)c1`: -1.7%; `O=C(c1c(F)cccc1Cl)N1CCN(c2ccccn2)CC1`: -1.8%; `CCOC(=O)CCc1c(C)c2ccc(OCc3nn[nH]n3)c(C)c2oc1=O`: 2.9%. In the case of `Cc1ccn2c(-c3csc(Nc4ccc(C(=O)O)cc4)n3)c(C)nc2c1`, the inhibition was 41.9% (active). On to `Cc1c(CCC(=O)O)c(=O)oc2cc(OCc3ccc(Br)cc3)ccc12`, for which the inhibition is 5.4%. Next, `O=C(COc1ccccc1F)NNC(=O)c1ccc(N2CCCCC2)c([N+](=O)[O-])c1`: 0.7%; `COc1ccc(NC(=O)c2ccco2)cc1NC(=O)c1ccc(C#N)cc1F`: -1.6%.

As to `CCCn1c(C2CCCN2c2nc(-c3ccc(C)cc3)cs2)nc2cc(Cl)c(N3CCCCC3)cc21` (stereo not given), the inhibition was 3.4%. As to `CCOc1ccc(C(=O)NCC(=O)N2CCN(c3ccc(C(F)(F)F)cn3)CC2)cc1`, the inhibition was -0.1%.

In the case of `O=C(NCc1ccccc1)C(c1cccnc1)N(C(=O)c1csnn1)c1ccc(F)cc1` (stereo not given), the inhibition was 2.3%. Then `OCc1n[nH]c(CO)n1`, with -3.3%. Next, `CC(O)C(NS(=O)(=O)c1ccc(Cl)cc1)C(=O)OCc1cc([N+](=O)[O-])cc2c1OCOC2` (stereo not given): -3.7%; `O=C(Nc1ccc(N2CCN(C(=O)C3CC3)CC2)cc1)c1cccs1`: -1.5%. Next, `O=C(NN=Cc1ccccc1O)NN=Cc1ccccc1O`: 59.1% (active); `O=C(/C=C/Nc1ccc(S(=O)(=O)Nc2cnc3ccccc3n2)cc1)c1cccnc1`: 5.4%; `Cc1cccc(-n2c(N)c(C(=O)N3CCN(C)CC3)sc2=S)c1`: 90.4% (active).

Consider `CCN(C(=O)COc1ccc(C(=O)c2ccccc2)cc1)c1ccccc1`, for which the inhibition was -1.7%.

For `O=C(N/N=C/c1cccc(Br)c1)c1ccc(N2CCCC2=O)cc1`, the inhibition is 94.9% (active). Then `C=CCn1c(=S)[nH]c2scc(-c3ccco3)c2c1=O`, with 13.1%; and `COc1cccc(COC(=O)C2CCN(S(=O)(=O)c3cccs3)CC2)c1OC`, with 1.4%; and `CN(C)c1ccc(CNC23CN4CN(CN(C4)C2)C3)cc1`, with -4.8%. Then `CC(C)NS(=O)(=O)c1ccc(OCC(=O)NC2CCCCCC2)cc1`, with -0.6%; and `CCNC(=O)C1CCCN(C(=O)c2cc(F)ccc2C)CC1` (stereo not given), with 1%.
